One assay concerns the target β3 (Homo sapiens, UniProt P13945). As to the kind of experiment: Radioligand binding.
The next assay deals with sigma-1 (Homo sapiens, UniProt Q99720). Kind of assay: Radioligand binding.
A further assay deals with α1A (Homo sapiens, UniProt P35348). As to the kind of experiment: Radioligand binding.
Another assay addresses EP3 (Homo sapiens, UniProt P43115). Kind of assay: Radioligand binding.
The next assay concerns the target EP4 (Homo sapiens, UniProt P35408). As to the kind of experiment: Radioligand binding.
The target in the next assay is D4 (Homo sapiens, UniProt P21917). As to the kind of experiment: Radioligand binding.
The target in a further assay is D5 (Homo sapiens, UniProt P21918). As to the kind of experiment: Radioligand binding.
The target in the next assay is D2 (Homo sapiens, UniProt P14416). Kind of assay: Radioligand binding.
Another assay deals with SERT (Homo sapiens, UniProt P31645). As to the kind of experiment: Radioligand binding.
Sequence of SERT (P31645 whole entry): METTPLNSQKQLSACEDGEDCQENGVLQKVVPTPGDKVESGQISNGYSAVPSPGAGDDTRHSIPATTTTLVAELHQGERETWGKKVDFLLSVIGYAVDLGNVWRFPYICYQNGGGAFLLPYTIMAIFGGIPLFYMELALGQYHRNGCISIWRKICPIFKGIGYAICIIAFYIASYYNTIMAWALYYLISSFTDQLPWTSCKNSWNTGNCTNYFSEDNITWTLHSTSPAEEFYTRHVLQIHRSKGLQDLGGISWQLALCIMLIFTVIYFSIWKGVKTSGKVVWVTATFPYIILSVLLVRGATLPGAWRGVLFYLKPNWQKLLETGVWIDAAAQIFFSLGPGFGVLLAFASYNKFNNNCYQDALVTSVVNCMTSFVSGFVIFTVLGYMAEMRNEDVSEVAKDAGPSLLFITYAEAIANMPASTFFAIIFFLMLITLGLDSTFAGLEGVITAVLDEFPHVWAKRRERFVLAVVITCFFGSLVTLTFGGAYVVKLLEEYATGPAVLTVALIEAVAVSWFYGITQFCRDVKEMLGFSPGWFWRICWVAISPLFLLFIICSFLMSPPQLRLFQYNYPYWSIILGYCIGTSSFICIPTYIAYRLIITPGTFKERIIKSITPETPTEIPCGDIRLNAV
The target of a further assay is DAT (Homo sapiens, UniProt Q01959). Kind of assay: Radioligand binding.
The next assay has as its target M1 (Homo sapiens, UniProt P11229). Kind of assay: Radioligand binding.
A further assay has as its target DOR (Homo sapiens, UniProt P41143). Kind of assay: Radioligand binding.
Another assay addresses Sigma-2 (Rattus norvegicus, UniProt Q5U3Y7). Kind of assay: Radioligand binding.
The target in a further assay is α2A (Homo sapiens, UniProt P08913). Kind of assay: Radioligand binding.
Sequence of α2A (P08913 whole entry): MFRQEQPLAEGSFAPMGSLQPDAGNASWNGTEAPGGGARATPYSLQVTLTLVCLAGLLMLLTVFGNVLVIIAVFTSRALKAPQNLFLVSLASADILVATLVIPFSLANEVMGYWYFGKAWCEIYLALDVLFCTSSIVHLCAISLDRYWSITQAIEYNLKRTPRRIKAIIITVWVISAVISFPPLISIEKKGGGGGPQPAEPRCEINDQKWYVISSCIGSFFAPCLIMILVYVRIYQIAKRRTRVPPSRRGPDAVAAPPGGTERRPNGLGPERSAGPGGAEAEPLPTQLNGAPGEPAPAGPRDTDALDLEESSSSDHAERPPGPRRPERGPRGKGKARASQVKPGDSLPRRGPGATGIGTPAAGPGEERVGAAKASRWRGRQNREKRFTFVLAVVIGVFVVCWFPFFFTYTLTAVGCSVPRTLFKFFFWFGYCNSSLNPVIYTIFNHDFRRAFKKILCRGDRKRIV
In another assay the target is M2 (Homo sapiens, UniProt P08172). As to the kind of experiment: Radioligand binding.
Another assay deals with α1B (Homo sapiens, UniProt P35368). Kind of assay: Radioligand binding.
Sequence of α1B (P35368 whole entry): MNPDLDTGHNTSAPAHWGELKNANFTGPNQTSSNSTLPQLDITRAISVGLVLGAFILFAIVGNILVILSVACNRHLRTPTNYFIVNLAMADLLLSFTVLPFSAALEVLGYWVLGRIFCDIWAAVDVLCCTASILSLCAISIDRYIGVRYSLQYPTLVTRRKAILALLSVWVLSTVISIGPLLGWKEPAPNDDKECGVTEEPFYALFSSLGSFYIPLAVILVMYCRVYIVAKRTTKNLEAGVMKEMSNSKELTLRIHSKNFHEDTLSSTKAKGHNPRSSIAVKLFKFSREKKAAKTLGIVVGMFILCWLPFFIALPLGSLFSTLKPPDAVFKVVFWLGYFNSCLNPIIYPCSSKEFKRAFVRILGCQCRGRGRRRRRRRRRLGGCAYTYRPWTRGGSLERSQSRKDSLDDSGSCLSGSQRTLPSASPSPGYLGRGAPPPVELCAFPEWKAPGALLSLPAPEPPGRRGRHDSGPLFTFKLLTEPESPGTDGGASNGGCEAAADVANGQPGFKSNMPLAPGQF
The next assay deals with Male Sprague–Dawley rats. As to the kind of experiment: Behavioral Pattern Monitor. In kind it is in vivo, rat. In a few lines: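 Male Sprague–Dawley rats (250–275 g at arrival), pair-housed under a reverse 12-h light–dark cycle, were handled the day before testing and were naïve to the BPM. Pargyline (0 or 10 mg/kg) was given 20 min before the test compound; all dosing was s.c. at 1 ml/kg, n=7–8. Ten min after dosing, rats were placed in the BPM and monitored for 60 min in darkness. Crossings between eight sectors were counted in 10-min bins, and spatial d was derived from X–Y paths.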

A further assay has as its target H3 (Homo sapiens, UniProt Q9Y5N1). As to the kind of experiment: Radioligand binding.
For a further assay, the target named is H1 (Homo sapiens, UniProt P35367). Kind of assay: Radioligand binding.
Sequence of H1 (P35367 whole entry): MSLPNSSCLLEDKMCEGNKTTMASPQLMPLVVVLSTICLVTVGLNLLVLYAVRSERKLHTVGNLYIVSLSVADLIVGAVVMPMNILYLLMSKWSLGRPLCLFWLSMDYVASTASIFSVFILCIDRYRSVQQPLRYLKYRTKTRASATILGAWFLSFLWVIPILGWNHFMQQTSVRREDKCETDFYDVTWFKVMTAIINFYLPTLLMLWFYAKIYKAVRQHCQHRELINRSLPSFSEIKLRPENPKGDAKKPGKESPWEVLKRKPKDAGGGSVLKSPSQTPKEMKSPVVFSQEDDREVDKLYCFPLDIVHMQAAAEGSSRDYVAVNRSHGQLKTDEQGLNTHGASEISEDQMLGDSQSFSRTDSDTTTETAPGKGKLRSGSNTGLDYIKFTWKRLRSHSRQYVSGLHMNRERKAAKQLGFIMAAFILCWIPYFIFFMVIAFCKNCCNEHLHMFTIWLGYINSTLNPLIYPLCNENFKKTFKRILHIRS
The next assay concerns the target MOR (Homo sapiens, UniProt P35372). As to the kind of experiment: Radioligand binding.
The target of another assay is D3 (Rattus norvegicus, UniProt P19020). As to the kind of experiment: Radioligand binding.
Sequence of D3 (P19020 whole entry): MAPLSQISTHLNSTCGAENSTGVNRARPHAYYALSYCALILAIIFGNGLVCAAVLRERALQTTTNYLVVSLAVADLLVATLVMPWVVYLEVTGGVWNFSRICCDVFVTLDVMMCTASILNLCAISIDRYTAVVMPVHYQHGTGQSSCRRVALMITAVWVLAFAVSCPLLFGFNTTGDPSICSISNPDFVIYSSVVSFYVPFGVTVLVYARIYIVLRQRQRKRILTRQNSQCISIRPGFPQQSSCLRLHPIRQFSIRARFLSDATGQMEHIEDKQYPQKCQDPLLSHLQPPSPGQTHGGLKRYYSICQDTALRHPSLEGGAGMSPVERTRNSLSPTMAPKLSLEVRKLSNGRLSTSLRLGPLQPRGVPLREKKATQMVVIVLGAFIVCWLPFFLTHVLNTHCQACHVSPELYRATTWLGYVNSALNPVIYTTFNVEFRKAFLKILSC
For a further assay, the target named is M3 (Homo sapiens, UniProt P20309). Kind of assay: Radioligand binding.
Another assay addresses H4 (Homo sapiens, UniProt Q9H3N8). Kind of assay: Radioligand binding.
Another assay has as its target α2C (Homo sapiens, UniProt P18825). Kind of assay: Radioligand binding.
Assay [1] deals with [3H]DOB-labeled 5-HT2A receptors. The settings on record: [3H]DOB-labeled 5-HT2A receptors (agonist high-affinity state) ref Egan et al. 2000; cited from earlier work.
A further assay concerns the target α1D (Homo sapiens, UniProt P25100). As to the kind of experiment: Radioligand binding.
A further assay concerns the target β1 (Homo sapiens, UniProt P08588). Kind of assay: Radioligand binding.
The target of a further assay is M5 (Homo sapiens, UniProt P08912). As to the kind of experiment: Radioligand binding.
For another assay, the target named is H2 (Homo sapiens, UniProt P25021). As to the kind of experiment: Radioligand binding.
A further assay addresses KOR (Homo sapiens, UniProt P41145). Kind of assay: Radioligand binding.
A further assay concerns the target M4 (Homo sapiens, UniProt P08173). As to the kind of experiment: Radioligand binding.
In another assay the target is β2 (Homo sapiens, UniProt P07550). Kind of assay: Radioligand binding.
Sequence of β2 (P07550 whole entry): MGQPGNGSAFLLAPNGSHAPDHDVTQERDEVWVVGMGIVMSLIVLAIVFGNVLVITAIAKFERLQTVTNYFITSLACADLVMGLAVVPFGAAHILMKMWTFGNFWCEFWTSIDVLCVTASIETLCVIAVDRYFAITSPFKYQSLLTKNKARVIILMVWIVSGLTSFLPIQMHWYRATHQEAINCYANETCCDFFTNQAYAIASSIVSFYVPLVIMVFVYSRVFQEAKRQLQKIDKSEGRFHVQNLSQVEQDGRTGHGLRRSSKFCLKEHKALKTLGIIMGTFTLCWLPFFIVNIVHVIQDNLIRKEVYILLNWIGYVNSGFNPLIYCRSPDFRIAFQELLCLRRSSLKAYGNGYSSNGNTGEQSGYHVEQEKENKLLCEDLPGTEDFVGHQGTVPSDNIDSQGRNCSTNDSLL
Another assay has as its target D1 (Homo sapiens, UniProt P21728). Kind of assay: Radioligand binding.
For a further assay, the system named is humans. The settings on record: hallucinogenic activity, parenteral ref Shulgin and Shulgin 1997; cited from earlier work.
The next assay concerns the target NET (Homo sapiens, UniProt P23975). Kind of assay: Radioligand binding.
Another assay deals with 5-HT2A receptor. The settings on record: higher affinity than 5-MeO-DMT ref Roth et al. 1997; Egan et al. 2000; cited from earlier work.
The test system of the next assay is MAOA. The settings on record: pargyline 10 mg/kg, s.c. ref Ortmann et al. 1984; cited from earlier work.
The next assay deals with MAOB. The settings on record: pargyline 10 mg/kg, s.c. ref Ortmann et al. 1984; cited from earlier work.
[2] abbreviates: Experiment 1, drug × time interaction, post hoc per 30-min block.
Setting [3] is: read-out: Ki nM (±SEM), [3H]prazocin, cloned human receptor.
[4] abbreviates: read-out: Ki nM (±SEM), [3H]clonidine, cloned human receptor.

These results are taken from paper PMC3796951 (Psychopharmacology, 2012).

Counter-ions that a name gives are not always drawn. Like-named read-outs stand apart in the source and are kept apart here.

Sequence of Sigma-2 (Q5U3Y7 whole entry): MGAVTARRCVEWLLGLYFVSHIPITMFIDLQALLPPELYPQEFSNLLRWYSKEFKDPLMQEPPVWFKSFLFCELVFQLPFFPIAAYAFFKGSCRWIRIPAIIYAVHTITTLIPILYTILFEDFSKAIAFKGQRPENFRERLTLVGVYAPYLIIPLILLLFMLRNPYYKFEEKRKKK
Sequence of α2C (P18825 whole entry): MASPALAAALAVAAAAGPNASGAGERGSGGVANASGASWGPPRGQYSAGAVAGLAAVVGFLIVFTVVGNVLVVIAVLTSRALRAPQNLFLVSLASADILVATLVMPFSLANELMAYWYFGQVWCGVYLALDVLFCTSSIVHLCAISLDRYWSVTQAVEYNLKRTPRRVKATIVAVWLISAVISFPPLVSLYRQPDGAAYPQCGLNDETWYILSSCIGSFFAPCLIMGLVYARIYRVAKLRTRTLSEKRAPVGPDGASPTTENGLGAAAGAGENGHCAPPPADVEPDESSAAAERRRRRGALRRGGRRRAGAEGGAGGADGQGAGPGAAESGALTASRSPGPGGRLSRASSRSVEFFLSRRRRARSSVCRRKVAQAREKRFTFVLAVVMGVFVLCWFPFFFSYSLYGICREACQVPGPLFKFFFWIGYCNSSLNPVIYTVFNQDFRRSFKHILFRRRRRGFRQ
Sequence of α1A (P35348 whole entry): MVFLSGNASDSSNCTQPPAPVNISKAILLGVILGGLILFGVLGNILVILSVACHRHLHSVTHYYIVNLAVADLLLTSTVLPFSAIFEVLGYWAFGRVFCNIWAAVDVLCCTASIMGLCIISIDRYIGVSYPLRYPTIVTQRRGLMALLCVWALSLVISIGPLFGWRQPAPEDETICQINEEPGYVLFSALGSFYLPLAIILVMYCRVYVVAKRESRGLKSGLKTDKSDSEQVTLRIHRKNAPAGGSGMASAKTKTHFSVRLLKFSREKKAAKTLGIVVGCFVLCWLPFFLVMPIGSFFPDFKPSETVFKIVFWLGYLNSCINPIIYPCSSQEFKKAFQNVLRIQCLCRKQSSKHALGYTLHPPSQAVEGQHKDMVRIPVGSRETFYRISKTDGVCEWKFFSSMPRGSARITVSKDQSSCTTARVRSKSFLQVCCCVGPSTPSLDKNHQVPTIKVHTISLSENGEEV
Sequence of α1D (P25100 whole entry): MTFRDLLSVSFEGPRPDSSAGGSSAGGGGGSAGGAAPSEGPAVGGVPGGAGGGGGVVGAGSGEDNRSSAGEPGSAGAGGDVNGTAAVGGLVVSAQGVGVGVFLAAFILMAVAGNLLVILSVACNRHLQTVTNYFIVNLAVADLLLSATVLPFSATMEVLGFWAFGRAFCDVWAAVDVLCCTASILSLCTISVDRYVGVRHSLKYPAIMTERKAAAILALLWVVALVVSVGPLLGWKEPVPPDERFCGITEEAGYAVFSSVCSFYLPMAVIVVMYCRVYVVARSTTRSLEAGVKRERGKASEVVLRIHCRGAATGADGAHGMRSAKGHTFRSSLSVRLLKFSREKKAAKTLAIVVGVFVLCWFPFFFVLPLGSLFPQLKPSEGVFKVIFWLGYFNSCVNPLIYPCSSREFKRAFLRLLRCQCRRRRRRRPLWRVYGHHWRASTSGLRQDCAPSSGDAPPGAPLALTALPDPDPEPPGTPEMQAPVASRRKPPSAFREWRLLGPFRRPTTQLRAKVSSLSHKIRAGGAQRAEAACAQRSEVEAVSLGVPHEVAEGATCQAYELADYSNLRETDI
Sequence of sigma-1 (Q99720 whole entry): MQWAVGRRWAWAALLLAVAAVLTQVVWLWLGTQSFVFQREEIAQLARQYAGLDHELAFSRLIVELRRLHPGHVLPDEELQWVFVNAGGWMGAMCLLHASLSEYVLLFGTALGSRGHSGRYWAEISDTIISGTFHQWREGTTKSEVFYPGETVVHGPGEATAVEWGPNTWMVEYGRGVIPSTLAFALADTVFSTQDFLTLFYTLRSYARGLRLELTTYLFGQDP

Regarding `COc1ccc2[nH]cc(CCN(C)C)c2c1.O=C(O)C(=O)O` [5-MeO-DMT, 5-Methoxy-N, N-dimethyltryptamine oxalate], the Ki was above 10 µM at β3; above 10 µM at sigma-1; 4370 nM on α1A; above 10 µM on EP3; above 10 µM at EP4; above 10 µM on D4. Moreover, the inhibition constant (Ki) at D5 is above 10 µM; at D2, above 10 µM; on SERT it was 3600 nM; at DAT, above 10 µM; on M1, above 10 µM; on DOR, above 10 µM. Further, the Ki on Sigma-2 was 3690 nM; on α2A, 938 nM; on M2 it was above 10 µM; at α1B it was 2190 nM; at H3, above 10 µM; on H1, 7580 nM. Besides, the inhibitory constant (Ki) at MOR was above 10 µM; at D3, above 10000 nM; on M3, above 10 µM; at H4, above 10 µM; on α2C, 206 nM; in assay [1], 0.09 µM. Also, the inhibitory constant (Ki) is 439 nM at α1D; above 10 µM on β1; above 10 µM on M5; above 10000 nM at H2; above 10 µM on KOR; above 10 µM on M4. For the same molecule, the figures for the inhibitory constant (Ki) on β2, on D1 and at NET were 2680 nM, above 10 µM and above 10 µM, respectively. Besides, the “Effect on crossings (locomotor activity)” value is “reduced crossings during the first half-hour, but did not increase activity during the second half-hour” with Male Sprague–Dawley rats (Experiment 1, 0.1 mg/kg s.c. after pargyline 10 mg/kg); “reduced crossings” in the assay with Male Sprague–Dawley rats (Experiment 1, 0.1 and 1.0 mg/kg s.c., vehicle-pretreated rats); “significantly reduced crossings” with Male Sprague–Dawley rats (Experiment 3, 0.3 to 3.0 mg/kg s.c. alone, first 10 min of testing (p<0.01)). In addition, the “Effect on spatial d” value is listed as “significantly reduced spatial d” in the assay on Male Sprague–Dawley rats (Experiment 1, 1.0 mg/kg s.c. after pargyline 10 mg/kg, second half-hour of session (p<0.01)); “no effect on spatial d” in the assay on Male Sprague–Dawley rats (Experiment 1, 0.01 and 0.1 mg/kg s.c. after pargyline 10 mg/kg); “post hoc analysis failed to confirm this for any specific 30-min block” in the assay with Male Sprague–Dawley rats (setting [2]); “failed to alter spatial d significantly” in the assay with Male Sprague–Dawley rats (Experiment 3, 0.3 to 3.0 mg/kg s.c. alone, first or second half-hour, post hoc). Further, in the assay on Male Sprague–Dawley rats (Experiment 3, alone, up to 3 mg/kg s.c.), the “Biphasic effects on locomotor activity” value is “did not induce biphasic effects on locomotor activity”. The “Active parenteral dose in humans” value with humans is 2 to 3 mg.
Consider `CN(C)CCc1c[nH]c2ccc(O)cc12` [bufotenine, 5-hydroxy-DMT], for which the “Affinity for the 5-HT2A receptor relative to 5-MeO-DMT” value in the assay on 5-HT2A receptor was 10 fold.
In the case of `C#CCN(C)Cc1ccccc1` [pargyline, pargyline hydrochloride], the “Effect on spatial d” value in the assay on Male Sprague–Dawley rats (setting [2]) is given as “post hoc analysis failed to confirm this for any specific 30-min block”. The MAOA inhibition in the assay with MAOA was 78%. Also, the MAOB inhibition in the assay on MAOB is listed as 92%.
For the molecule `COc1ccc2[nH]cc(CCN(C)C)c2c1` [α,α,β,β-tetradeutero-5-MeO-DMT, α,α,β,β-Tetradeutero-5-methoxy-N,N-dimethyltryptamine (2:1) fumarate], the Ki at α1A (setting [3]) was 1010 nM; at SERT (read-out: Ki nM (±SEM), [3H]citalopram, cloned human transporter), 2760 nM; on Sigma-2 (read-out: Ki nM (±SEM), [3H]DTG, rat), 7170 nM; at α2A (setting [4]), 1870 nM; on α1B (setting [3]) it was 841 nM; at H1 (read-out: Ki nM (±SEM), [3H]pyrilamine, cloned human receptor), above 10000 nM. Moreover, the Ki amounted to 7090 nM at D3 (read-out: Ki nM (±SEM), [3H]N-methyl-spiperone, cloned rat receptor); 274 nM at α2C (setting [4]); 202 nM at α1D (read-out: Ki nM (±SEM), [125I]HEAT, cloned human receptor); 7160 nM at H2 (read-out: Ki nM (±SEM), [3H]tiotidine, cloned human receptor); 4560 nM at β2 (read-out: Ki nM (±SEM), [3H]CGP12177, cloned human receptor).
For the molecule `O=C(O)/C=C/C(=O)O.[2H]C([2H])(c1c[nH]c2ccc(OC)cc12)C([2H])([2H])N(C)C.[2H]C([2H])(c1c[nH]c2ccc(OC)cc12)C([2H])([2H])N(C)C` [α,α,β,β-tetradeutero-5-MeO-DMT, α,α,β,β-Tetradeutero-5-methoxy-N,N-dimethyltryptamine (2:1) fumarate], the “Effect on spatial d” value in the assay with Male Sprague–Dawley rats (Experiment 2, 3.0 mg/kg s.c., first 30 min of the session (p<0.01)) is “significantly increased spatial d”; with Male Sprague–Dawley rats (Experiment 2, 3.0 mg/kg s.c., second 30 min of the session (p<0.01)), “significantly reduced spatial d”. The “Effect on crossings (locomotor activity)” value with Male Sprague–Dawley rats (Experiment 2, 0.3, 1.0 and 3.0 mg/kg s.c., first 20 min of the session) was “significantly reduced crossings”. Besides, the “Delayed increase in locomotor activity” value in the assay with Male Sprague–Dawley rats (Experiment 2, 0.3 and 1.0 mg/kg s.c.) was “Neither of the lower doses tested (0.3 and 1.0 mg/kg) induced a delayed increase in activity”.

One may read the Ki as a measure of affinity in units of concentration, obtained from inhibition or displacement.
